From ChEMBL document CHEMBL3407457, “Microwave-assisted synthesis of certain pyrrolylpyridines, some derived ring systems and their evaluation as anticancer and antioxidant agents” (Eur J Med Chem, 2015)

Assays:
HOP-62 = experiment: Growth inhibition of human HOP62 cells after 48 hrs by sulforhodamine B assay; assay type: functional; conditions: HOP-62, 48 h
How it was run: (§1)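 NCI-60 five-dose screen: cells incubated 48 h with five concentrations (0.01-100 µM), read by sulforhodamine B protein assay. Log concentration-% growth inhibition curves gave GI50 (50% decrease in net growth), TGI (total growth inhibition) and LC50 (net 50% loss of initial cells). 5-FU positive control.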

SN12C = experiment: Growth inhibition of human SN12C cells after 48 hrs by sulforhodamine B assay; assay type: functional; how it was run: as §1
SR = experiment: Growth inhibition of human SR cells after 48 hrs by sulforhodamine B assay; assay type: functional; how it was run: as §1
[1] = Growth inhibition of human SF539 cells after 48 hrs by sulforhodamine B assay; assay type: functional; conditions: SF-539, 48 h; how it was run: as §1
HL-60(TB) = experiment: Growth inhibition of human HL-60(TB) cells after 48 hrs by sulforhodamine B assay; assay type: functional; conditions: HL-60, 48 h
How it was run: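 NCI-60 five-dose screen, HL-60(TB) being one of the leukemia subpanel lines. Cells exposed to five concentrations (0.01-100 µM) for 48 h. GI50 (concentration giving 50% decrease in net cell growth) read from log concentration-% growth inhibition curves; TGI and LC50 also derived. 5-fluorouracil as positive control.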

[2] = Growth inhibition of human UACC62 cells after 48 hrs by sulforhodamine B assay; assay type: functional; conditions: UACC-62, 48 h; how it was run: as §1
[3] = Growth inhibition of human BT549 cells after 48 hrs by sulforhodamine B assay; assay type: functional; conditions: BT-549, 48 h; how it was run: as §1
MDA-MB-231 = experiment: Growth inhibition of human MDA-MB-231 cells after 48 hrs by sulforhodamine B assay; assay type: functional; conditions: MDA-MB-231, 48 h; how it was run: as §1
SNB-75 = experiment: Growth inhibition of human SNB75 cells after 48 hrs by sulforhodamine B assay; assay type: functional; conditions: SNB-75, 48 h; how it was run: as §1
[4] = Growth inhibition of human HOP92 cells after 48 hrs by sulforhodamine B assay; assay type: functional; conditions: HOP-92, 48 h; how it was run: as §1
[5] = Growth inhibition of human MOLT4 cells after 48 hrs by sulforhodamine B assay; assay type: functional; conditions: MOLT-4, 48 h; how it was run: as §1
MCF7 = experiment: Growth inhibition of human MCF7 cells after 48 hrs by sulforhodamine B assay; assay type: functional; conditions: MCF7, 48 h; how it was run: as §1
[6] = Growth inhibition of human EKVX cells after 48 hrs by sulforhodamine B assay; assay type: functional; how it was run: as §1
[7] = Growth inhibition of human RPMI8226 cells after 48 hrs by sulforhodamine B assay; assay type: functional; conditions: RPMI-8226, 48 h; how it was run: as §1
IGROV-1 = experiment: Growth inhibition of human IGROV1 cells after 48 hrs by sulforhodamine B assay; assay type: functional; conditions: IGROV-1, 48 h; how it was run: as §1
NCI-H522 = experiment: Growth inhibition of human NCI-H522 cells after 48 hrs by sulforhodamine B assay; assay type: functional; conditions: NCI-H522, 48 h; how it was run: as §1
[8] = Growth inhibition of human UO31 cells after 48 hrs by sulforhodamine B assay; assay type: functional; conditions: UO-31, 48 h; how it was run: as §1
DU-145 = experiment: Growth inhibition of human DU145 cells after 48 hrs by sulforhodamine B assay; assay type: functional; conditions: DU-145, 48 h; how it was run: as §1
SF-268 = experiment: Growth inhibition of human SF268 cells after 48 hrs by sulforhodamine B assay; assay type: functional; conditions: SF-268, 48 h; how it was run: as §1
NCI-H226 = experiment: Growth inhibition of human NCI-H226 cells after 48 hrs by sulforhodamine B assay; assay type: functional; conditions: NCI-H226, 48 h; how it was run: as §1
[9] = Growth inhibition of human HCT116 cells after 48 hrs by sulforhodamine B assay; assay type: functional; conditions: HCT-116, 48 h; how it was run: as §1
A498 = experiment: Growth inhibition of human A498 cells after 48 hrs by sulforhodamine B assay; assay type: functional; conditions: A498, 48 h; how it was run: as §1
CCRF-CEM = experiment: Growth inhibition of human CCRF-CEM cells after 48 hrs by sulforhodamine B assay; assay type: functional; how it was run: as §1
[10] = Growth inhibition of human OVCAR4 cells after 48 hrs by sulforhodamine B assay; assay type: functional; conditions: OVCAR-4, 48 h; how it was run: as §1
[11] = Antioxidant activity assessed as DPPH radical scavenging activity at 10^-3 M incubated for 30 mins by spectrophotometry; assay type: physicochemical; conditions: 0.5 h, 1000 µM
How it was run: (§2)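 Compound at 10^-3 or 10^-4 M mixed with methanolic DPPH (0.1 mL of 1 mM stock; 3 mL total volume), shaken, kept in the dark 30 min at room temperature. Absorbance read at 517 nm. Scavenging (%) = (A_control − A_sample)/A_control × 100, where the control is DPPH in methanol alone. BHT served as reference antioxidant. Triplicate, mean ± SD of three independent experiments.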

[12] = Antioxidant activity assessed as DPPH radical scavenging activity at 10^-4 M incubated for 30 mins by spectrophotometry; assay type: physicochemical; conditions: 0.5 h, 100 µM; how it was run: as §2
[13] = read-out: LC50 (the source's name)

Row | SMILES | GI50 (HOP-62) [µM] | GI50 (SN12C) [µM] | GI50 (SR) [µM] | GI50 [1] [µM] | GI50 (HL-60(TB)) [µM] | GI50 [2] [µM] | GI50 [3] [µM] | GI50 (MDA-MB-231) [µM] | GI50 (SNB-75) [µM] | GI50 [4] [µM] | GI50 [5] [µM] | GI50 (MCF7) [µM] | GI50 [6] [µM] | GI50 [7] [µM] | GI50 (NCI-H522) [µM] | GI50 (DU-145) [µM] | GI50 (SF-268) [µM] | GI50 (NCI-H226) [µM] | GI50 [9] [µM] | GI50 [10] [µM] | other results
1 | Cn1cccc1-c1cc(-c2cccs2)[nH]c(=O)c1C#N | 83.2 | > 100 | > 100 | > 100 | > 100 | 72.4 | > 100 | > 100 | 38.1 | 10 | > 100 | > 100 | 52.5 | > 100 | 25.7 | > 100 | > 100 | 69.2 | > 100 | > 100 | TGI [4]: 40.7 µM; GI50 (IGROV-1): 22.9 µM; GI50 [8]: 13.8 µM; TGI [8]: 27.5 µM; CC50 [8, 13]: 54.9 µM; GI50 (A498): 17.8 µM; GI50 (CCRF-CEM): > 100 µM
2 | CC1CCCc2c1[nH]c(=O)c(C#N)c2-c1cccn1C (stereo not drawn) | > 100 | > 100 | > 100 | > 100 | > 100 | > 100 | > 100 | > 100 | 39.8 | > 100 | > 100 | > 100 | > 100 | > 100 | > 100 | > 100 | > 100 | > 100 | > 100 | 69.2 | GI50 (IGROV-1): > 100 µM; GI50 [8]: > 100 µM; GI50 (A498): > 100 µM; GI50 (CCRF-CEM): > 100 µM
3 | Cc1cc(C(C)(C)C)c(O)c(C(C)(C)C)c1 [BUTYLATED HYDROXYTOLUENE] |  |  |  |  |  |  |  |  |  |  |  |  |  |  |  |  |  |  |  |  | inhibition (INH) [11]: 36%; inhibition (INH) [12]: 20%
4 | COc1ccc(-c2cc(-c3cccn3C)c(C#N)c(=O)[nH]2)cc1OC | > 100 | > 100 | 0.48 | > 100 | > 100 |  | 34.7 | > 100 |  | 0.05 | 22.9 | > 100 | 30.9 | > 100 | > 100 | > 100 | > 100 | > 100 | 91.2 | > 100 | inhibition (INH) [11]: 31%; TGI [4]: 9.77 µM; inhibition (INH) [12]: 17%
5 | Cn1cccc1-c1cc(-c2ccccc2)nc(N)c1C#N | 81.3 | > 100 | 35.5 | 33.9 | 0.76 | 44.7 | 60.2 | 67.6 | 18.6 | 0.01 | > 100 | > 100 | 95.5 | 53.7 | 61.6 | > 100 | 79.4 | > 100 | > 100 | 46.8 | inhibition (INH) [11]: 27%; TGI (SNB-75): 77.6 µM; TGI [4]: 0.05 µM; GI50 (IGROV-1): > 100 µM; inhibition (INH) [12]: 12%; GI50 [8]: > 100 µM; GI50 (A498): 91.2 µM; GI50 (CCRF-CEM): 0.08 µM; LC50 (concentration causing net 50% loss of initial cells) (CCRF-CEM): 3.55 µM; TGI (CCRF-CEM): 0.38 µM
6 | Cn1cccc1-c1cc(-c2ccccc2)[nH]c(=O)c1C#N | > 100 | > 100 | > 100 | > 100 | > 100 | 97.7 | 85.1 | 83.2 | 47.4 | 0.11 | 29.1 | > 100 | 31.7 | > 100 | > 100 | > 100 | > 100 | > 100 | > 100 | > 100 | TGI [4]: 0.13 µM; TGI [5]: 57.4 µM; GI50 (IGROV-1): > 100 µM; GI50 [8]: > 100 µM; GI50 (A498): 27.5 µM; GI50 (CCRF-CEM): > 100 µM
7 | COc1ccc(-c2cc(-c3cccn3C)c(C#N)c(N)n2)cc1OC | > 100 | 67.6 | 56.2 | 83.2 | 19.5 | 87.1 | 64.6 | 38 | 20.9 | 5.13 | 46.8 | 93.3 | > 100 | 38.9 | 40.7 | 91.2 | 83.2 | > 100 | 89.1 | 40.7 | inhibition (INH) [11]: 33%; TGI (SNB-75): 70.8 µM; GI50 (IGROV-1): 95.5 µM; inhibition (INH) [12]: 19%; GI50 [8]: 97.7 µM; GI50 (A498): 83.2 µM; GI50 (CCRF-CEM): 0.01 µM; LC50 (concentration causing net 50% loss of initial cells) (CCRF-CEM): 9.77 µM; TGI (CCRF-CEM): 3.98 µM
8 | CC1CCCc2c1nc(N)c(C#N)c2-c1cccn1C (stereo not drawn) | > 100 | 30.2 | 3.39 | > 100 | 0.42 | 33.1 | 69.1 | 69.2 | 22.4 | 47.9 | > 100 | > 100 | > 100 | 79.4 | 66.1 | > 100 | > 100 | 64.6 | > 100 | 77.6 | TGI (SR): 20.4 µM; CC50 (SR; [13]): 91.2 µM; inhibition (INH) [11]: 16%; TGI (SNB-75): 85.1 µM; GI50 (IGROV-1): 70.8 µM; inhibition (INH) [12]: 9%; GI50 [8]: > 100 µM; GI50 (A498): 91.2 µM; GI50 (CCRF-CEM): > 100 µM
9 | Cn1cccc1-c1cc(-c2cccs2)nc(N)c1C#N | > 100 | > 100 | 5.37 | > 100 | > 100 | 87.1 | > 100 | > 100 | 45.7 | > 100 | > 100 | > 100 | > 100 | > 100 | > 100 | > 100 | > 100 | > 100 | > 100 | 85.1 | TGI (SR): 67.6 µM; GI50 (IGROV-1): > 100 µM; GI50 [8]: > 100 µM; GI50 (A498): > 100 µM; GI50 (CCRF-CEM): > 100 µM
